Test results taken from paper PMC6209313 (Molecular Pharmaceutics, 2018).
In brackets after ≈: the same amount, converted by molar mass. Like-named read-outs stand apart in the source and are kept apart here.

How the values were obtained:
[1] = cited from earlier work; for solid form of precipitate during dispersion: dispersion (dilution in bile) ref 13; for solid form of precipitate during digestion: in vitro digestion of LBFs ref 11-17; for solid form of precipitate in vitro and in vivo: drug loaded into LBFs ref 41
[2] = Maximum drug loading capacity; format: physicochemical; conditions: 37 °C, mean (sd)
[3] = Drug solubility in lipolysis medium; format: physicochemical; conditions: for solubility fold-increase between dispersion and digestion media: IIIA-LC; for solubility at 24 h: dispersion medium of blank (placebo) LBF lipolysis, all LBFs, pH 6.5
Procedure, shortened: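 Placebo LBF digested in pH 6.5 buffer (2 mM Tris-maleate, 1.4 mM CaCl2·2H2O, 150 mM NaCl, FaSSIF 3.0 mM taurocholate/0.75 mM lecithin), 37 °C, porcine pancreatin. Media sampled at 10 min dispersion and 60 min digestion, lipase inhibited with 4-bromophenyl boronic acid, centrifuged. Supernatant shaken with excess crystalline drug at 37 °C, pH readjusted to 6.5. HPLC at 5 h and 24 h; value is mean of 24 h triplicates.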

Dose number = format: physicochemical; conditions: for Do value: 80% loading, lipid-rich LBFs after digestion, maximum-value of 0.5 observed; for Do 80%: 80% of maximum drug load, 45 mL digestion medium; for lipolysis Do: applied drug load during in vitro lipolysis
[4] = Acid/base/neutral class and ionization at the pH of lipolysis; format: physicochemical; conditions: pH 6.5
[5] = Solid state characterization of drug precipitate; format: physicochemical; conditions: IIIB-MC, 60 min of digestion, PLM and Raman
Procedure, shortened: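 Drug-loaded IIIB-MC (1.25 g in 45 mL medium, pH-stat 6.5, 37 °C) digested with pancreatin. The pellet at 60 min was imaged immediately by crossed-polarizer light microscopy. Raman used 785 nm at 400 mW over 100–1890 cm–1, with SNV baseline correction and blank-pellet background correction. References were crystalline drug, blank and drug-spiked blank pellets, and melt-quenched amorphous drug.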

[6] = In vitro lipolysis of drug-loaded IIIB-MC, quantification of precipitated drug; format: physicochemical; conditions: for degree of precipitated drug: 60 min of digestion; for precipitation during lipolysis at 80% loading: data not shown

Row | Structure (SMILES) | solid form of precipitate during digestion [1] | maximum drug loading capacity (loading) ([2]; IIIA-LC) | maximum drug loading capacity (loading) ([2]; IIIB-MC) | maximum drug loading capacity (loading) ([2]; IV) | Do 80% (Dose number; IIIA-LC) | Do 80% (Dose number; IIIB-MC) | Do 80% (Dose number; IV) | solid form of precipitated drug in the pellet [5] | also measured
1 | COc1ccccc1OCCNCC(O)COc1cccc2[nH]c3ccccc3c12 (stereo not shown) [Carvedilol] | amorphous form | – | – | – | – | – | – | – | solid form of precipitate during dispersion [1]: crystalline form
2 | C(=C\c1ccccc1)/CN1CCN(C(c2ccccc2)c2ccccc2)CC1 [Cinnarizine] | amorphous character or in a molecular dispersion with digestion components | 34.5 (3.2) mg/g | 41.8 (0.7) mg/g | 43.2 (1.7) mg/g | 0.2 | 0.5 | 2.1 | – | solubility fold-increase between dispersion and digestion media [3]: 6 fold; solid form of precipitated material ([1]; pH 4.0, 5.5, and 6.5 (ionized) ref 12): noncrystalline; solid form of precipitated material ([1]; pH 8.0 (unionized) ref 12): crystalline; Do value (Dose number): ≤ 1; extent of ionization [4]: 90%
3 | C#C[C@]1(O)CC[C@H]2[C@@H]3CCC4=Cc5oncc5C[C@]4(C)[C@H]3CC[C@@]21C [Danazol] | crystalline form | 16.4 (0.7) mg/g | 38.8 (1.4) mg/g | 50.1 (1.2) mg/g | 4.9 | 9.5 | 13.5 | crystalline form | solid form of precipitate in previous in vitro lipolysis studies [1]: crystalline form; solid form of precipitate in vitro and in vivo [1]: crystalline form; lipolysis Do (Dose number; IIIB-MC): 4.8
4 | CCOC(=O)C1=C(C)NC(C)=C(C(=O)OC)C1c1cccc(Cl)c1Cl (stereo not shown) [Felodipine] | – | 75.4 (4.7) mg/g | 176.2 (2.1) mg/g | 218.0 (9.3) mg/g | 6.8 | 9.1 | 11.1 | crystalline and amorphous mixture | lipolysis Do (Dose number; IIIB-MC): 9.1
5 | CC(C)OC(=O)C(C)(C)Oc1ccc(C(=O)c2ccc(Cl)cc2)cc1 [Fenofibrate] | crystalline form | – | – | – | – | – | – | – | solid form of precipitate in vitro and in vivo [1]: crystalline form
6 | COC1=CC(=O)C[C@@H](C)[C@]12Oc1c(Cl)c(OC)cc(OC)c1C2=O [Griseofulvin] | – | – | – | – | 1.4 | 2.9 | 4.6 | crystalline form | degree of precipitated drug [6]: 11%; precipitation during lipolysis at 80% loading [6]: did not precipitate
7 | O=C(CCCN1CCC(O)(c2ccc(Cl)cc2)CC1)c1ccc(F)cc1 [Haloperidol] | – | 3.9 (1.2) mg/g | 17.7 (1.2) mg/g | 21.5 (2.1) mg/g | 0.0 | 0.1 | 0.4 | – | solubility fold-increase between dispersion and digestion media [3]: 11 fold; Do value (Dose number): ≤ 1; extent of ionization [4]: 99%
8 | COc1ccc2c(c1)c(CC(=O)O)c(C)n2C(=O)c1ccc(Cl)cc1 [Indomethacin] | – | 31.9 (1.1) mg/g | 84.7 (3.5) mg/g | 121.3 (4.2) mg/g | 0.7 | 1.6 | 2.4 | crystalline and amorphous mixture | solubility at 24 h [3]: 1500 to 1700 µg/mL (≈ 4.19 to 4.75 mM); degree of precipitated drug [6]: 2%; precipitation during lipolysis at 80% loading [6]: did not precipitate
9 | CC(=O)N1CCN(c2ccc(OCC3COC(Cn4ccnc4)(c4ccc(Cl)cc4Cl)O3)cc2)CC1 (stereo not shown) [Ketoconazole] | – | 9.7 (1.2) mg/g | 23.0 (1.0) mg/g | 29.9 (1.5) mg/g | 0.2 | 0.5 | 1.4 | – | solubility fold-increase between dispersion and digestion media [3]: 2 fold; Do value (Dose number): ≤ 1; extent of ionization [4]: 42%
10 | CCOC(=O)N1CCC(=C2c3ccc(Cl)cc3CCc3cccnc32)CC1 [Loratidine] | crystalline form | – | – | – | – | – | – | – | solid form of precipitate during dispersion [1]: crystalline form
11 | O=C(Nc1ccc([N+](=O)[O-])cc1Cl)c1cc(Cl)ccc1O [Niclosamide] | – | 13.6 (0.4) mg/g | 50.9 (1.6) mg/g | 80.7 (4.5) mg/g | 14.5 | 54.6 | 55.8 | hydrate form | solubility at 24 h [3]: < 80 µg/mL; lipolysis Do (Dose number; IIIB-MC): 11.1
12 | CCC(C)(C)C(=O)O[C@H]1C[C@@H](C)C=C2C=C[C@H](C)[C@H](CC[C@@H]3C[C@@H](O)CC(=O)O3)[C@H]21 [Simvastatin] | amorphous form | – | – | – | – | – | – | – | –
13 | Cc1c(Cl)cccc1Nc1ccccc1C(=O)O [Tolfenamic acid] | crystalline form | – | – | – | – | – | – | – | –
